Assay results from ChEMBL document CHEMBL4400576, “Identification of Pyrazolo[1,5-a]pyridine-3-carboxamide Diaryl Derivatives as Drug Resistant Antituberculosis Agents” (ACS Med Chem Lett, 2019).
Values after ≈ are worked out from the molar mass of the structure shown.

Legend:
[1] = system: Mycobacterium tuberculosis; assay: Antibacterial activity against Mycobacterium tuberculosis H37Rv harboring LuxAB incubated for 10 days under anaerobic conditions followed by incubation under aerobic conditions for 28 hrs by LORA method; type: functional
Summary of the method: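 MIC against H37Rv by low oxygen recovery assay (LORA). Test concentrations 0.02 to 5 μg/mL.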

[2] = system: Mycobacterium tuberculosis; assay: Antibacterial activity against INH-resistant Mycobacterium tuberculosis after 7 days by microplate alamar blue assay; type: functional; settings: 168 h
Summary of the method: (§1)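 MABA MIC against rINH and rRMP Mtb strains. Test concentrations 0.002 to 0.5 μg/mL.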

[3] = system: Mycobacterium tuberculosis; assay: Antibacterial activity against RMP-resistant Mycobacterium tuberculosis after 7 days by microplate alamar blue assay; type: functional; settings: 168 h; summary of the method: as §1
[4] = system: Mycobacterium tuberculosis; assay: Antitubercular activity against Mycobacterium tuberculosis H37Ra harboring pTYOK infected in Balb/c mouse assessed as reduction in spleen bacterial burden at 50 mg/kg, po administered once daily via gavage for 5 days measured post last dose by luminometric method; type: functional
Summary of the method: (§2)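 Mice infected i.v. with log-phase selectable marker-free autoluminescent Mtb H37Ra, 2 ×10^6 CFU per mouse. Dosed once daily by oral gavage for 5 consecutive days at 10 or 50 mg/kg/day. Untreated group received CMC-Na. Bacterial burden read daily as bioluminescence (RLU) in the same live mice.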

[5] = system: Mycobacterium tuberculosis; assay: Antitubercular activity against Mycobacterium tuberculosis H37Ra harboring pTYOK infected in Balb/c mouse assessed as reduction in bacterial burden administered once daily via oral gavage for 5 days measured post last dose by luminometric method; type: functional, organism-based; summary of the method: as §2
[6] = system: Mycobacterium tuberculosis; assay: Antitubercular activity against Mycobacterium tuberculosis H37Ra harboring pTYOK infected in Balb/c mouse assessed as reduction in lung bacterial burden at 50 mg/kg, po administered once daily via gavage for 5 days measured post last dose by luminometric method; type: functional; summary of the method: as §2
[7] = system: Mycobacterium tuberculosis; assay: Antitubercular activity against Mycobacterium tuberculosis H37Ra harboring pTYOK infected in Balb/c mouse assessed as reduction in spleen bacterial burden at 10 mg/kg, po administered once daily via gavage for 5 days measured post last dose by luminometric method; type: functional; summary of the method: as §2
[8] = system: Mycobacterium tuberculosis; assay: Antitubercular activity against Mycobacterium tuberculosis H37Ra harboring pTYOK infected in Balb/c mouse assessed as reduction in lung bacterial burden at 10 mg/kg, po administered once daily via gavage for 5 days measured post last dose by luminometric method; type: functional; summary of the method: as §2

Structure (SMILES)	MIC90 [1] [µg/mL]	MIC90 [2] [µg/mL]	MIC90 [3] [µg/mL]	other results
COc1ccn2nc(C)c(C(=O)NCc3ccc(-c4ccc(OC(F)(F)F)cc4)c(OC)c3)c2c1	> 5	0.003 (≈ 0.00618 µM)	< 0.002	
COc1ccn2nc(C)c(C(=O)NCc3ncc(-c4ccc(OC(F)(F)F)cc4)o3)c2c1	2.84 (≈ 6.36 µM)			
COc1ccn2nc(C)c(C(=O)NCc3cn(-c4ccc(OC(F)(F)F)cc4)nn3)c2c1	> 5			
COc1ccn2nc(C)c(C(=O)NCc3ncc(-c4ccc(OC(F)(F)F)cc4)[nH]3)c2c1	> 5			
COc1ccn2nc(C)c(C(=O)NCc3ccc(-c4ccc(OC(F)(F)F)cc4)cn3)c2c1	> 5	0.002 (≈ 0.00438 µM)	< 0.002	fold change (FC) [4]: 0.61 log10RLU; Activity [5]: Dose-dependent effect; fold change (FC) [6]: 1 log10RLU
COc1ccn2nc(C)c(C(=O)NCc3ccc(-c4ccc(OC(F)(F)F)cc4)cc3C(F)(F)F)c2c1	> 5			
COc1ccn2nc(C)c(C(=O)NCc3ccc(-c4ccc(OC(F)(F)F)cc4)c(F)c3)c2c1	> 5	0.004 (≈ 0.00845 µM)	< 0.002	
COc1ccn2nc(C)c(C(=O)NCc3ccc(-c4ccc(OC(F)(F)F)cc4)cc3F)c2c1	> 5	0.004 (≈ 0.00845 µM)	< 0.002	
COc1ccn2nc(C)c(C(=O)NCc3nnc(-c4ccc(OC(F)(F)F)cc4)o3)c2c1	> 5			
COc1nc2ccc(Br)cc2cc1[C@@H](c1ccccc1)[C@@](O)(CCN(C)C)c1cccc2ccccc12 [BEDAQUILINE]		< 0.016	< 0.016	
CC(=O)NC[C@H]1CN(c2ccc(N3CCOCC3)c(F)c2)C(=O)O1 [LINEZOLID]	5.98 (≈ 17.7 µM)	0.953 (≈ 2.82 µM)	1.87 (≈ 5.54 µM)	
CO[C@H]1/C=C/O[C@@]2(C)Oc3c(C)c(O)c4c(O)c(c(/C=N/N5CCN(C)CC5)c(O)c4c3C2=O)NC(=O)/C(C)=C\C=C\[C@H](C)[C@H](O)[C@@H](C)[C@@H](O)[C@@H](C)[C@H](OC(C)=O)[C@@H]1C [RIFAMPIN]	2.95 (≈ 3.58 µM)	< 0.008	> 2	fold change (FC) [7]: 1.34 log10RLU; fold change (FC) [8]: 1.42 log10RLU
COc1ccn2nc(C)c(C(=O)NCc3cnc(-c4ccc(OC(F)(F)F)cc4)s3)c2c1	> 5			
COc1ccn2nc(C)c(C(=O)NCc3ccc(-c4ccc(OC(F)(F)F)cc4)cc3C)c2c1	> 5			
COc1ccn2nc(C)c(C(=O)NCc3ccc(-c4ccc(OC(F)(F)F)cc4)s3)c2c1	> 5	0.002 (≈ 0.00433 µM)	0.465 (≈ 1.01 µM)	
COc1ccn2nc(C)c(C(=O)NCc3ccc(-c4ccc(OC(F)(F)F)cc4)nc3)c2c1	4.36 (≈ 9.55 µM)	0.004 (≈ 0.00876 µM)	0.458 (≈ 1 µM)	
COc1ccn2nc(C)c(C(=O)NCc3ccc(-c4ccc(OC(F)(F)F)cc4)c(C(F)(F)F)c3)c2c1	> 5	0.003 (≈ 0.00573 µM)	< 0.002	
COc1ccn2nc(C)c(C(=O)NCc3ccc(-c4ccc(OC(F)(F)F)cc4)cc3OC)c2c1	2.25 (≈ 4.63 µM)			
COc1ccn2nc(C)c(C(=O)NCc3ccc(-c4ccc(OC(F)(F)F)cc4)c(C)c3)c2c1	2.28 (≈ 4.86 µM)	< 0.002	< 0.002	
NNC(=O)c1ccncc1 [ISONIAZID]	> 128	> 8	0.438 (≈ 3.19 µM)	
